Source: ChEMBL document CHEMBL4715682, “Potent trifluoromethoxy, trifluoromethylsulfonyl, trifluoromethylthio and pentafluorosulfanyl containing (1,3,4-oxadiazol-2-yl)benzamides against drug-resistant Gram-positive bacteria” (RSC Med Chem, 2020)
≈ marks a conversion by molar mass, not a printed value. Calls of active or inactive are those of the source. No cut-off for these calls is given here.

Columns and labels:
[1] = tested on: J774; experiment: Cytotoxicity against mouse J774 cells assessed as reduction in cell viability at 32 ug/ml incubated for 24 hrs by MTS assay; format: cell-based; details: j774, 24 h, dose 32 µg/ml
[2] = tested on: Streptococcus pneumoniae; experiment: Antibacterial activity against cephalosporin-resistant Streptococcus pneumoniae ATCC 51916 assessed as inhibition of visible bacterial growth incubated for 18 to 20 hrs by CLSI method; format: functional; details: time 18-20 hrs
In short: (§1)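 CLSI broth microdilution. Strains grown aerobically overnight on tryptic soy agar at 37 °C, adjusted to 0.5 McFarland and diluted in cation-adjusted Mueller–Hinton broth to about 5×10^5 CFU/mL. Compounds and control drugs serially diluted across the plate. Incubated aerobically at 37 °C for 18-20 h. MIC is the lowest concentration with no visible growth.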

[3] = tested on: Staphylococcus aureus; experiment: Antibacterial activity against methicillin-sensitive Staphylococcus aureus ATCC 6538 assessed as inhibition of visible bacterial growth incubated for 18 to 20 hrs by CLSI method; format: functional; details: time 18-20 hrs; in short: as §1
[4] = tested on: Listeria monocytogenes; experiment: Antibacterial activity against Listeria monocytogenes ATCC 19111 assessed as inhibition of visible bacterial growth incubated for 18 to 20 hrs by CLSI method; format: functional; details: time 18-20 hrs
In short: (§2)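 Broth microdilution per CLSI. Strains grown aerobically overnight on TSA at 37 °C, suspended to 0.5 McFarland, diluted in CAMHB to about 5×10^5 CFU/mL. Agents serially diluted across plate; aerobic incubation 37 °C for 18-20 h. MIC = lowest concentration completely preventing visible growth.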

[5] = tested on: Acinetobacter baumannii; experiment: Antibacterial activity against Acinetobacter baumannii ATCC 19606 RW4 assessed as inhibition of visible bacterial growth at 16 ug/ml incubated for 18 to 20 hrs by CLSI method; format: functional, organism-based; details: ATCC 19606 = CIP 70.34 = JCM 6841 RW4, dose 16.0 µg/ml, time 18-20 hrs; in short: as §1
[6] = tested on: Staphylococcus aureus; experiment: Antibacterial activity against methicillin-resistant Staphylococcus aureus NRS384 assessed as inhibition of visible bacterial growth incubated for 18 to 20 hrs by CLSI method; format: functional; details: time 18-20 hrs; in short: as §1
[7] = tested on: Staphylococcus aureus; experiment: Antibacterial activity against methicillin-resistant Staphylococcus aureus NRS 119 assessed as inhibition of visible bacterial growth incubated for 18 to 20 hrs by CLSI method; format: functional; details: time 18-20 hrs; in short: as §1
[8] = tested on: Staphylococcus aureus; experiment: Antibacterial activity against methicillin-resistant Staphylococcus aureus NRS382 assessed as inhibition of visible bacterial growth incubated for 18 to 20 hrs by CLSI method; format: functional; details: time 18-20 hrs; in short: as §1
[9] = tested on: Staphylococcus aureus; experiment: Antibacterial activity against vancomycin-resistant Staphylococcus aureus 10 assessed as inhibition of visible bacterial growth incubated for 18 to 20 hrs by CLSI method; format: functional; details: time 18-20 hrs; in short: as §1
[10] = tested on: Staphylococcus aureus; experiment: Antibacterial activity against methicillin-resistant Staphylococcus aureus NRS483 assessed as inhibition of visible bacterial growth incubated for 18 to 20 hrs by CLSI method; format: functional; details: time 18-20 hrs; in short: as §1
[11] = tested on: Staphylococcus aureus; experiment: Antibacterial activity against methicillin-resistant Staphylococcus aureus USA400 infected in mouse J774 cells assessed as log reduction in intracellular growth at 16 ug/ml incubated for 18 to 22 hrs; format: functional; details: dose 16 µg/ml; time 18-22 hrs
In short: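 J774 murine macrophages grown in DMEM with 10% FBS at 37 °C, 5% CO2. Cells infected with MRSA USA400 at MOI about 10:1 for 1 h, then washed with gentamicin to remove extracellular bacteria. Agents added at 8 or 16 μg/mL in triplicate, with DMSO vehicle control, for 24 h. Cells lysed with 0.1% Triton-X, lysates plated on tryptic soy agar, and CFU counted after 18-22 h at 37 °C. Analysed by two-way ANOVA with Dunnett's test.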

[12] = tested on: Staphylococcus epidermidis; experiment: Antibacterial activity against Staphylococcus epidermidis NRS101 assessed as inhibition of visible bacterial growth incubated for 18 to 20 hrs by CLSI method; format: functional; details: time 18-20 hrs; in short: as §2
[13] = tested on: Pseudomonas aeruginosa; experiment: Antibacterial activity against Pseudomonas aeruginosa ATCC 27853 assessed as inhibition of visible bacterial growth at 16 ug/ml incubated for 18 to 20 hrs by CLSI method; format: functional, organism-based; details: dose 16.0 µg/ml, time 18-20 hrs; in short: as §1
[14] = tested on: Staphylococcus aureus; experiment: Antibacterial activity against Staphylococcus aureus ATCC 25923 assessed as inhibition of visible bacterial growth incubated for 18 to 20 hrs by CLSI method; format: functional; details: time 18-20 hrs; in short: as §1
[15] = tested on: Enterococcus faecalis; experiment: Antibacterial activity against vancomycin- resistant Enterococcus faecalis ATCC 700221 assessed as inhibition of visible bacterial growth incubated for 18 to 20 hrs by CLSI method; format: functional; details: time 18-20 hrs; in short: as §1
[16] = tested on: Caco-2; experiment: Cytotoxicity against human Caco2 cells assessed as reduction in cell viability at 128 ug/ml incubated for 2 hrs by MTS assay; format: cell-based; details: caco-2, 2 h, dose 128 µg/ml
[17] = tested on: Staphylococcus aureus; experiment: Antibacterial activity against methicillin-resistant Staphylococcus aureus NRS123 assessed as inhibition of visible bacterial growth incubated for 18 to 20 hrs by CLSI method; format: functional; details: time 18-20 hrs; in short: as §1
[18] = Hemolytic activity in human RBC at 128 ug/ml incubated for 60 mins relative to control; format: ADME, cell-based, Erythrocyte; details: red blood cells (erythrocytes), dose 128 µg/ml, read-out: Activity
In short: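 Single-donor human erythrocytes as a 5% v/v suspension in PBS. Compounds serially diluted in PBS, in triplicate, and incubated with RBCs at 37 °C for 60 min. PBS served as the negative control and Triton-X as the positive control. Samples spun at 4,000 rpm for 5 min and supernatant absorbance read at 540 nm. Percent hemolysis = 100×(sample−negative)/(positive−negative).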

[19] = tested on: Staphylococcus aureus; experiment: Antibacterial activity against methicillin-sensitive Staphylococcus aureus NRS 107 assessed as inhibition of visible bacterial growth incubated for 18 to 20 hrs by CLSI method; format: functional; details: time 18-20 hrs; in short: as §1
[20] = tested on: Escherichia coli; experiment: Antibacterial activity against Escherichia coli ATCC 25404 assessed as inhibition of visible bacterial growth at 16 ug/ml incubated for 18 to 20 hrs by CLSI method; format: functional, organism-based; details: B ATCC 25404, dose 16.0 µg/ml, time 18-20 hrs; in short: as §1
[21] = tested on: Staphylococcus aureus; experiment: Synergistic antibacterial activity against methicillin-resistant Staphylococcus aureus ATCC 33592 assessed as fractional inhibitory concentration index in presence of linezolid by checkerboard assay; format: functional
[22] = tested on: Staphylococcus aureus; experiment: Antibacterial activity against methicillin-resistant Staphylococcus aureus ATCC 33592 assessed as reduction in bacterial count at 3 x MIC incubated upto 24 hrs by time kill analysis; format: functional; details: time hrs <=24
In short: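 Time-kill assay. […] Samples taken at 0, 2, 4, 8, 12 and 24 h, serially diluted in PBS and plated on tryptic soy agar. Viable CFU/mL counted after 18-20 h at 37 °C.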

[23] = tested on: Staphylococcus aureus; experiment: Synergistic antibacterial activity against methicillin-resistant Staphylococcus aureus ATCC 33592 assessed as fractional inhibitory concentration index in presence of methicillin by checkerboard assay; format: functional
[24] = tested on: Enterococcus faecalis; experiment: Antibacterial activity against vancomycin- resistant Enterococcus faecalis ATCC 51299 assessed as inhibition of visible bacterial growth incubated for 18 to 20 hrs by CLSI method; format: functional; details: time 18-20 hrs; in short: as §1
[25] = tested on: Staphylococcus aureus; experiment: Antibacterial activity against methicillin-resistant Staphylococcus aureus NRS385 assessed as inhibition of visible bacterial growth incubated for 18 to 20 hrs by CLSI method; format: functional; details: time 18-20 hrs; in short: as §1
[26] = tested on: Staphylococcus aureus; experiment: Antibacterial activity against methicillin-resistant Staphylococcus aureus NRS383 assessed as inhibition of visible bacterial growth incubated for 18 to 20 hrs by CLSI method; format: functional; details: time 18-20 hrs; in short: as §1
[27] = tested on: Staphylococcus aureus; experiment: Antibacterial activity against vancomycin-resistant Staphylococcus aureus 12 assessed as inhibition of visible bacterial growth incubated for 18 to 20 hrs by CLSI method; format: functional; details: time 18-20 hrs; in short: as §1

SMILES: O=C(Nc1nnc(-c2cccs2)o1)c1ccc(S(=O)(=O)C(F)(F)F)cc1
- Activity [1]: Non-Toxic
- MIC [2]: 2 µg/mL (≈ 4.96 µM)
- MIC [3]: 8 µg/mL (≈ 19.8 µM)
- MIC [4]: 2 µg/mL (≈ 4.96 µM)
- inhibition [5]: inactive
- MIC [6]: 4 µg/mL (≈ 9.92 µM)
- MIC [7]: 8 µg/mL (≈ 19.8 µM)
- MIC [8]: 8 µg/mL (≈ 19.8 µM)
- MIC [9]: 4 µg/mL (≈ 9.92 µM)
- MIC [10]: 4 µg/mL (≈ 9.92 µM)
- Activity [11]: 0.6 log10CFU/ml
- MIC [12]: 4 µg/mL (≈ 9.92 µM)
- inhibition [13]: inactive
- MIC [14]: 0.5 µg/mL (≈ 1.24 µM)
- MIC [15]: 4 µg/mL (≈ 9.92 µM)
- Activity [16]: Non-Toxic
- MIC [17]: 4 µg/mL (≈ 9.92 µM)
- hemolysis at 1 h, 128 ug/ml [18]: 37%
- MIC [19]: 4 µg/mL (≈ 9.92 µM)
- inhibition [20]: inactive
- fractional inhibitory concentration index (FICI) [21]: 1.03
- Activity [22]: 1.04 log10CFU/ml
- fractional inhibitory concentration index (FICI) [23]: 0.53
- MIC [24]: 4 µg/mL (≈ 9.92 µM)
- MIC [25]: 8 µg/mL (≈ 19.8 µM)
- MIC [26]: 8 µg/mL (≈ 19.8 µM)
- MIC [27]: 8 µg/mL (≈ 19.8 µM)
